# Among all 330,000 compounds or so, about 2,000 (0.61%) were called active. The sample as a whole holds a higher share of actives than the screen did. Unmarked numbers belong to inactive results.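 Rule for the calls: active = inhibition above that plate's mean sample inhibition plus 3 SD (cut at about 26% in these data); inactive = the rest.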
# Experiment: ATP-evoked calcium signal inhibitors, parental CHO, primary screen, counter-screen for OX1R antagonist project, cell-based, fluorescence, Fluo-8 calcium dye (AID 463079);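 note: 0% = ATP-challenged DMSO wells and 100% = DMSO wells without ATP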
# Settings: parental CHO-K1, ATP-induced calcium, Fluo-8 fluorescence; at 5.6 µM; active compounds read high
# Summary of the method: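 test system = CHO parental line | reagent = ATP stimulus | measured by = intracellular calcium via Fluo-8 no-wash fluorescent dye | control set = ATP and no-ATP DMSO wells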
row,Compound,inhibition
1,CC(=O)c1c(C)oc2ccc(NS(=O)(=O)c3ccc(C(=O)O)cc3)cc12,7.03%
2,c1ccc(-c2cc3c(NCC4COc5ccccc5O4)ncnc3s2)cc1 (stereo not given),2.37%
3,Cc1cccc(C(=O)OCC(=O)Nc2sc3c(c2C#N)CCC3)c1,-1.94%
4,CC(C)=CCN1CCN(CCCc2ccccc2)CC1CCO (stereo not given),-8.88%
5,CCCCCNC(=O)C1c2ccccc2Oc2ccccc21,-8.91%
6,O=C(Nc1cccc(Br)c1)c1ccc2snnc2c1,17.8%
7,OCC[C@H]1C[C@@H](O)[C@H](O)[C@@]2(OCCc3ccccc32)O1,-2.14%
8,COc1ccc(NS(=O)(=O)c2cc(NC(=O)C3CCCCC3)ccc2N2CCOCC2)cc1,5.3%
9,O=[N+]([O-])c1c(NCCO)cc(Sc2nc3ccccc3s2)c2nonc12,77.3% (active)
10,COc1ccccc1N1CCN(C(=O)CSc2ncnc3c2cnn3-c2ccc(C)c(C)c2)CC1,-14.4%
11,Cc1cc(C(F)F)n2nc(C(=O)Nc3ccc(S(=O)(=O)NC45CC6CC(CC(C6)C4)C5)cc3)nc2n1,-7.46%
12,CCOc1cccc(C(=O)Nc2nnc(-c3cccs3)s2)c1,-10.2%
13,CN(c1ccccc1)S(=O)(=O)c1cc(C(=O)N2CCN(c3ncccn3)CC2)ccc1Cl,-18.9%
14,CNC(=O)NC(=O)CSc1nnc(-c2ccc(F)cc2)n1CC1CCCO1 (stereo not given),-7.71%
15,CC(C)Sc1nnc([C@H](Cc2ccccc2)NC(=O)OC(C)(C)C)o1,-15.8%
16,CC[C@]12c3[nH]c4cc(CCC(=O)N(C)C)ccc4c3CCN1C(=O)[C@@H](CC(=O)NCc1ccco1)C[C@@H]2C(=O)N1CCN(C(=O)c2ccco2)CC1,-6.08%
17,O=C(O)CCN1C(=O)CC2(CCCCC2)C1=O,6.17%
18,COc1cccc(C(=O)OCC(=O)c2[nH]c(C)c(C(C)=O)c2C)c1,-11.5%
19,C/C(=N\NC(=O)CNC(=O)C(c1ccccc1)c1ccccc1)c1ccc(C)cc1,30.7% (active)
20,CCCOc1ccc(Cc2c(O)nc(N)[nH]c2=O)cc1C,-2.86%
21,CCC(C)N(C(=O)CSc1nnnn1-c1ccccc1OC)C1CCS(=O)(=O)C1 (stereo not given),-20%
22,CC(C)OCCCNc1ncnc2c1[nH]c1ccc(F)cc12,58.6% (active)
23,COC(=O)CNC(=O)c1ccc(OC2CCN(C(=O)C3CC3)CC2)cc1,2.53%

row,Compound,inhibition
1,CC(C(=O)c1ccc(-c2ccccc2)cc1)[n+]1cccc(Br)c1 (stereo not given),-2.14%
2,Cc1cc(OC(=O)c2ccc(Cl)cc2)cc(=O)n1C,-3.96%
3,Cc1ccc(N(CC(=O)Nc2cc(C)cc(C)c2)S(=O)(=O)c2cccc3nonc23)cc1,-11.6%
4,COc1cc(OC)c(-n2cc(-c3ccc(Cl)cc3)[nH]c2=O)cc1Cl,39.3% (active)
5,O=C(COC(=O)[C@H](Cc1ccccc1)NC(=O)c1cccs1)Nc1cc(F)ccc1F,-7.13%
6,CCOC(=O)C1CCN(Cc2c(C(=O)N3CCOCC3)nc3c(C)cccn23)CC1,-3.54%
7,CCOC(=O)N1CCN(C(=O)C2CCN(Cc3ccc(OC)cc3OC)CC2)CC1,-15.1%
8,CC1=C(C)CC2C(=O)N(c3cccc4ccccc34)C(=O)C2C1 (stereo not given),-11.3%
9,C=CCOC(=O)C1=C[C@H](c2ccc(Br)cc2)C[C@H](OCCCCO)O1,-16.9%
10,COc1cc(OC)cc(-c2cc3ccc(F)cc3cn2)c1,-22.7%
11,CC(OC(=O)/C=C/c1ccccc1)C(=O)Nc1ccc(C(N)=O)cc1 (stereo not given),-8.76%
12,Cc1ccccc1C(=O)NC(=S)NC1CC1,-11.8%
13,O=C(CO/N=C/c1ccccc1O)NNC(=O)c1ccccc1Cl,2.58%
14,O=C1[C@@H](c2ccccc2)[C@@H](c2ccccc2)N1c1cccnc1,3.04%
15,Cc1ccc(Cl)c(NC(=O)CN(C)CC(=O)Nc2ccc(F)c(F)c2F)c1Cl,-2.12%
16,CCN1/C(=C/c2ccc3ccc(C)cc3[n+]2CC)Sc2ccccc21,80.2% (active)
17,COc1ccc(S(=O)(=O)N2CCN(c3ncnc4c(-c5ccccc5)nsc34)CC2)cc1,-9.64%
18,COc1ccc(CNc2nccs2)cc1,-0.35%
19,Cc1c(NC(=O)CSc2nnc(-c3cccnc3)n2N)c(=O)n(-c2ccccc2)n1C,-5.93%
20,CC(C)(C)OC(=O)NCCCCCNC(=O)c1nc[nH]c1C(=O)NCc1ccccc1,-30.4%
21,Cn1nccc1CNC(=O)c1ccnn1C,7.66%
22,COc1cc(OC)c(-n2c(C)cc(C=O)c2C)cc1Cl,-12.5%
23,CC(C)CC(=O)N=C1SC2CS(=O)(=O)CC2N1CCc1ccccc1 (stereo not given),-2.34%

row,Compound,inhibition
1,COc1ccccc1CNS(=O)(=O)c1c(C)[nH]c(C)c1C(=O)N1CCCCC1,-7.23%
2,Cn1nc(C(F)(F)F)c(C(=O)Nc2cccc(C(F)(F)F)c2)c1SCc1ccc(Cl)cc1,56.3% (active)
3,COc1cc(/C=C2/SC(=S)N(Cc3ccccc3)C2=O)cc(OC)c1O,27.6%
4,C/C(=N\NC(=O)Cc1ccccc1[N+](=O)[O-])c1cccnc1,-2.78%
5,C[C@@H](NC(=O)OC(C)(C)C)c1nnc(S(=O)(=O)Cc2ccccc2)o1,51.1% (active)
6,O=C(c1ccccc1Cl)N(Cc1ccccc1F)N1C(=O)CCCC1=O,6.42%
7,S=C(NCCC1=CCCCC1)Nc1ccccc1,6.17%
8,CCC(=O)N1CCN(c2ccccc2NC(=O)COc2cccc(C)c2C)CC1,-26.9%
9,CCC(C)(C)NC(=O)C1c2ccccc2Oc2ccccc21,41.2% (active)
10,CC(C)c1cc(C(N)=O)c(NC(=O)c2cccc(COc3ccc(Br)cc3)c2)s1,-12.5%
11,O=C(Nc1ccc(S(=O)(=O)Nc2ncccn2)cc1)C12CC3CC(CC(C3)C1)C2,-8.7%
12,COc1cc(CC(=O)Nc2nc(-c3ccc(F)c(F)c3)cs2)cc(OC)c1OC,50.5% (active)
13,Cc1ccc2cccc(O)c2[n+]1[O-],-4.21%
14,COc1ccccc1Oc1ccc(S(=O)(=O)Nc2cccnc2)cc1,36.9% (active)
15,COc1ccc(S(=O)(=O)Nc2ccc3oc(C)c(C(C)=O)c3c2)cc1,40.8% (active)
16,CC[C@]1(C(=O)OC)[C@H]2C(=O)N(Cc3ccccc3)C(=O)[C@H]2[C@H]2CN=C(SCc3ccccc3)N21,-23.1%
17,CC[C@]12c3[nH]c4ccc(Cl)cc4c3CCN1C(=O)[C@@H](CC(=O)NCCN1CCOCC1)C[C@@H]2C(=O)N1CCN(C(=O)C2CC2)CC1,-12.4%
18,Cc1oc2c(F)c(F)c(F)c(F)c2c1S(=O)(=O)Nc1cccc(C(F)(F)F)c1,42.3% (active)
19,O=C(NCC(=O)N1CCCC(C(F)(F)F)C1)c1ccccc1F (stereo not given),-5.99%
20,CCCC(C)NC(=O)C1CCN(C(=O)C2CC(=O)N(c3ccc(C)cc3)C2)CC1 (stereo not given),-8.45%
21,Cc1ccc(OCC(=O)Nc2ccccc2C(=O)NC2CC2)cc1,-12.7%
22,COc1ccc(NS(=O)(=O)c2ccc(NC(=S)NC(=O)CC(C)C)cc2)cc1,44.3% (active)
23,Cc1ccccc1NC(=S)NC(=O)Cc1ccc(Cl)cc1,2.02%

row,Compound,inhibition
1,Cc1ccc(S(=O)(=O)Nc2nc(C)cc(-n3nc(C)cc3C)n2)cc1,2.29%
2,COc1cccc(CSc2nc3nc(C)cc(C)n3n2)c1,9.68%
3,Cc1nc(-c2ccc(Cl)cc2)sc1C(=O)CBr,16.1%
4,Cc1cc(N=Nc2ccc3ccccc3c2)ccc1O,14.3%
5,CN(c1ccccc1)c1ccc(/C=c2\s/c(=C(/C#N)C(=O)C(C)(C)C)n(Cc3ccco3)c2=O)cc1,47.5% (active)
6,CN(Cc1cccnc1)C(=O)c1cc(COc2ccc3ncccc3c2)on1,41.8% (active)
7,CCC(C(=O)Nc1ccc2c(c1)OCCO2)c1ccccc1 (stereo not given),-14.5%
8,O=C(O)CC1S/C(=N\N=C/c2ccccc2O)N(c2ccc(O)cc2)C1=O (stereo not given),-10.7%
9,Oc1c(Cl)cc(Cl)c(Cl)c1Cc1c(O)c(Cl)cc(Cl)c1Cl,70.6% (active)
10,Cn1c(Cc2cccc3ccccc23)nnc1SCC(=O)N1CCN(c2cccc(Cl)c2)CC1,-6.75%
11,COCCCNc1nc2c(-c3cccc(C)c3)nnn2c2ccc(Cl)cc12,-27.9%
12,O=C(NCCc1c[nH]c2ccc(Cl)cc12)c1ccc([N+](=O)[O-])cc1,8.94%
13,COc1ccc(NC(=O)c2ccccc2[N+](=O)[O-])cc1OC,-4.31%
14,N#C/C(=C\c1ccccc1)c1n[nH]c(Cn2cncn2)n1,-15.2%
15,Cc1nnc(C)c2c(C)n(N)c(C)c12,4.12%
16,COc1ccc(CC(=O)Nc2nc(-c3ccc(F)c(F)c3)cs2)cc1OC,55.3% (active)
17,CCOC(=O)C1CCCN(C(=O)CSc2nnc3nc(C)cc(C)n23)C1 (stereo not given),-13.2%
18,CC1(C)C=Cc2c(ccc3c2OC[C@@H](c2ccc(O)cc2O)C3)O1,94.3% (active)
19,O=C(NCCc1ccc(Cl)cc1Cl)c1cc([N+](=O)[O-])c[nH]c1=O,26.2% (active)
20,CCN(CC)S(=O)(=O)c1ccc(N(C)CCc2ccc(OC)c(OC)c2)nc1,-13.7%
21,COCCCNC(=O)CN1C(=O)CSc2ccc(S(=O)(=O)N3CCOCC3)cc21,-10.9%
